Laboratory results published in ChEMBL document CHEMBL5674881, “The therapeutic properties of resminostat for hepatocellular carcinoma” (2018).
Activity calls are given as the source filed them. No cut-off for these calls is given here.

Key:
Hep 3B2 [1] = test: Effect on human Hep3B cells assessed as reduction in HDAC1 mRNA level at 80 nM incubated for 24 hrs by qRT-PCR analysis; assay type: functional, cell-based
Summary of the method: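 RNA levels of HDAC1 and HDAC2 measured in Hep3B cells after 24 h with 80 nM drug, 17-AAG (50 nM) or the combination (n = 3). Cells grown in EMEM with 10% FBS at 37°C, 5% CO2.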

Hep 3B2 [2] = test: Upregulation of BAX expression in human Hep3B cells at 80 nM incubated for 24 hrs by qRT-PCR analysis; assay type: functional, cell-based
Summary of the method: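 RNA levels of BCL-2, BIM, BAX and BAD measured in Hep3B cells after 24 h with 80 nM drug. Triplicates, three independent experiments, t-test.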

Huh-7 [3] = test: Anti-proliferative activity against human Huh-7 cells assessed as reduced cell proliferation at 80 nM incubated for 24 hrs in presence of SGBS CM by Fluoro Fire-Blue ProViaTox assay; assay type: functional, cell-based
Hep 3B2 [4] = test: Anti-proliferative activity against human Hep3B cells assessed as reduction in cell viability at 80 nM incubated for 24 hrs in presence of SC1 by Fluoro Fire-Blue ProViaTox assay relative to control; assay type: functional, cell-based
Hep 3B2 [5] = test: Anti-proliferative activity against human Hep3B cells assessed as reduced cell proliferation at 80 nM incubated for 24 hrs by Fluoro Fire-Blue ProViaTox assay; assay type: functional, cell-based
Huh-7 [6] = test: Effect on human Huh-7 cells assessed as reduction in HDAC1 mRNA level at 80 nM incubated for 24 hrs by qRT-PCR analysis; assay type: functional, cell-based
Summary of the method: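 HepG2 (EMEM) and Huh7 (DMEM) cells, both with 10% FBS, treated with 30% differentiated-SGBS conditioned medium with or without 80 nM drug. HDAC1 RNA given as fold change versus untreated cells or between treatments (n = 3).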

Hep 3B2 [7] = test: Anti-proliferative activity against human Hep3B cells assessed as increase in p21 mRNA expression at 80 nM incubated for 24 hrs in presence of SGBS CM by qRT-PCR analysis; assay type: functional, cell-based
Hep 3B2 [8] = test: Anti-proliferative activity against human Hep3B cells assessed as reduction in cell viability at 80 nM measured after 24 hrs in presence of 17-AAG by Fluoro Fire-Blue ProViaTox assay; conditions: Hep 3B2, time 24.0 hrs
Hep 3B2 [9] = test: Anti-proliferative activity against human Hep3B cells assessed as no change in BAD expression at 80 nM incubated for 24 hrs by qRT-PCR analysis; assay type: functional, cell-based
Hep 3B2 [10] = test: Anti-proliferative activity against human Hep3B cells assessed as increase in Caspase 3 expression at 80 nM incubated for 24 hrs by qRT-PCR analysis; assay type: functional, cell-based
Hep 3B2 [11] = test: Anti-proliferative activity against human Hep3B cells assessed as reduction in cell viability at 80 nM incubated for 24 hrs in presence of doxorubicin by Fluoro Fire-Blue ProViaTox assay relative to control; assay type: functional, cell-based
Hep 3B2 [12] = test: Downregulation of HSP90 mRNA expression in human Hep3B cells at 80 nM incubated for 24 hrs in presence of 17-AAG by qRT-PCR analysis; assay type: functional, cell-based
Hep 3B2 [13] = test: Effect on human Hep3B cells assessed as reduction in HDAC3 mRNA level at 80 nM incubated for 24 hrs in presence of SGBS CM by qRT-PCR analysis; assay type: functional, cell-based
Summary of the method: (§1)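 Hep3B cells exposed to 30% conditioned medium from differentiated SGBS adipocytes, with or without 80 nM drug. HDAC1, 2 and 3 RNA given as fold change versus untreated cells or between treatments.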

Hep 3B2 [14] = test: Downregulation of ZFP64 mRNA expression in human Hep3B cells at 80 nM incubated for 24 hrs in presence of 17-AAG by qRT-PCR analysis
Hep 3B2 [15] = test: Anti-proliferative activity against human Hep3B cells assessed as increase in expression at 80 nM incubated for 24 hrs by qRT-PCR analysis
Hep 3B2 [16] = test: Downregulation of STAT3 expression in human Hep3B cells at 80 nM incubated for 24 hrs in presence of GSK343 by qRT-PCR analysis; assay type: functional, cell-based
Summary of the method: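 RNA from Hep3B cells treated 24 h with GSK343 (7 nM) alone or with 80 nM drug; EZH2 and STAT3 levels compared between the two treatments. Cells grown in EMEM with 10% FBS, 2 mM L-glutamine, 37°C, 5% CO2.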

HepG2 = test: Anti-proliferative activity against human HepG2 cells assessed as reduced cell proliferation at 80 nM incubated for 24 hrs by Fluoro Fire-Blue ProViaTox assay; assay type: functional, cell-based
Hep 3B2 [17] = test: Anti-proliferative activity against human Hep3B cells assessed as reduction in cell viability at 80 nM measured after 24 hrs in presence of 17-AAG under SGBS CM treatment by Fluoro Fire-Blue ProViaTox assay relative to control
Hep 3B2 [18] = test: Anti-proliferative activity against human Hep3B cells assessed as increase in IL-10 mRNA level at 80 nM incubated for 24 hrs in presence of SGBS CM by qRT-PCR analysis; assay type: functional, cell-based
Hep 3B2 [19] = test: Effect on human Hep3B cells assessed as reduction in HDAC1 mRNA level at 80 nM incubated for 24 hrs in presence of SGBS CM by qRT-PCR analysis; assay type: functional, cell-based; summary of the method: as §1
Hep 3B2 [20] = test: Anti-proliferative activity against human Hep3B cells assessed as increase in BAX mRNA level at 80 nM incubated for 24 hrs by qRT-PCR analysis; assay type: functional, cell-based
Hep 3B2 [21] = test: Anti-proliferative activity against human Hep3B cells assessed as decrease in leptin mRNA level at 80 nM incubated for 24 hrs in presence of SGBS CM by qRT-PCR analysis; assay type: functional, cell-based
Hep 3B2 [22] = test: Downregulation of BCL2 mRNA expression in human Hep3B cells at 80 nM incubated for 24 hrs in presence of 17-AAG by qRT-PCR analysis; assay type: functional, cell-based
Hep 3B2 [23] = test: Anti-proliferative activity against human Hep3B cells assessed as reduced cell proliferation at 80 nM incubated for 24 hrs in presence of SGBS CM by Fluoro Fire-Blue ProViaTox assay; assay type: functional, cell-based
Hep 3B2 [24] = test: Anti-proliferative activity against human Hep3B cells assessed as cell proliferation at incubated for 24 hrs by Fluoro Fire-Blue ProViaTox assay; assay type: functional, cell-based; conditions: dose 20-100 nM
Hep 3B2 [25] = test: Anti-proliferative activity against human Hep3B cells assessed as reduction in cell viability at 80 nM for 24 hrs in presence of GSK343 by Fluoro Fire-Blue ProViaTox assay relative to control; assay type: functional

CN(C)Cc1ccc(S(=O)(=O)n2ccc(/C=C/C(=O)NO)c2)cc1 [RESMINOSTAT]
Activity (Hep 3B2 [1]): Active | Activity (Hep 3B2 [2]): Active | Activity (Huh-7 [3]): Active | Activity (Hep 3B2 [4]): Active | Activity (Hep 3B2 [5]): Active | Activity (Huh-7 [6]): Active | Activity (Hep 3B2 [7]): Active | Activity (Hep 3B2 [8]): Active | Activity (Hep 3B2 [9]): Active | Activity (Hep 3B2 [10]): Active | Activity (Hep 3B2 [11]): Active | Activity (Hep 3B2 [12]): Active | Activity (Hep 3B2 [13]): Active | Activity (Hep 3B2 [14]): Active | Activity (Hep 3B2 [15]): Active | Activity (Hep 3B2 [16]): Active | Activity (HepG2): Active | Activity (Hep 3B2 [17]): 31.47% | Activity (Hep 3B2 [18]): Active | Activity (Hep 3B2 [19]): Active | Activity (Hep 3B2 [20]): Active | Activity (Hep 3B2 [21]): Active | Activity (Hep 3B2 [22]): Active | Activity (Hep 3B2 [23]): Active | Activity (Hep 3B2 [24]): Dose-Dependent Effect | Activity (Hep 3B2 [25]): 21.61%
